SENP7 block: SENP7 protease inhibition. Q9BQF6. recombinant SENP7, Z-RLRGG-aminoluciferin luminescence, 40 min. inhibition, % at 5 µM. 330,000 compounds, 1.5% hits;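 active means inhibition above about 50% at the single test dose, limit read from the data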
SENP6 inh: blocks the human protease SENP6; Q9GZR1; Recombinant SENP6 catalytic domain, aminoluciferin luminescence; inhibition, % at 10 µM; 330,000 compounds, 1.8% hits;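 active means inhibition above about 50% at the single tested dose, limit read from the data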
Target sequence (Q9GZR1 628-1112 limits assumed): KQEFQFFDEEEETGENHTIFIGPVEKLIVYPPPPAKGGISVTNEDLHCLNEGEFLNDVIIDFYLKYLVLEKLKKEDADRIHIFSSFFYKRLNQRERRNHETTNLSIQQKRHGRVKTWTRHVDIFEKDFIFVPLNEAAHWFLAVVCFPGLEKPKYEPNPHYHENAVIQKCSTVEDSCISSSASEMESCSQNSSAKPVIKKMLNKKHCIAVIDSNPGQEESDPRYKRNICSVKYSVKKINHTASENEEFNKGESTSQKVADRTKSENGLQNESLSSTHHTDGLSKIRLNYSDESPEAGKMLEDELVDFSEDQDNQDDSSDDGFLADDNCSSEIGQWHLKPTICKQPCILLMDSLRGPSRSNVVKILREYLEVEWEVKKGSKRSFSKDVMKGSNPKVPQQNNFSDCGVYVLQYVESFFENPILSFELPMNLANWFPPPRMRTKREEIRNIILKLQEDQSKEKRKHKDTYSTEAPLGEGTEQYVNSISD
SENP8 block-1: inhibitors of human SENP8 protease; Q96LD8; recombinant SENP8, Nedd8 substrate fluorescence; inhibition, % at 20 µM; 360,000 compounds, 0.64% hits; AID 602440; in the data active means inhibition mostly above about 40%, no sharp cut-off; inactive means mostly below about 27%
SENP8 block-2: blocks the human protease SENP8. inhibition, % at 10 µM. purified SENP8, Z-RLRGG-aminoluciferin cleavage, luminescence. 330,000 compounds, 1.2% hits; in the data active means inhibition above about 50%
SENP1 FRET inh: blocks the human SENP1 SUMO protease catalytic domain. inhibition, % at 10 µM. Q9P0U3. 360,000 compounds, 0.21% hits. recombinant SENP1 catalytic domain, CyPet-SUMO1-YPet FRET cleavage;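 active means inhibition at least 30% at 10 µM, raw YFP signal under a set limit, fluorescence ratio 0.5 to 1.5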
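system = hSENP1 catalytic domain, recombinant | reagent = SFCypet-SUMO1-SFYpet substrate at 25 nM | doses = one dose per compound, 10 µM, 0.5% DMSO | incubation = enzyme reaction for 50 min at room temperature, dark | measured by = FRET, CFP and YFP emission | controls = no-enzyme low, enzyme-DMSO high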
SENP8 confirm: human SENP8 inhibition, confirmed | shares compounds with SENP7 block | Recombinant SENP8, Z-RLRGG-aminoluciferin luminescence, 60 min | inhibition, % at 12.5 µM | 6,200 compounds, 40% hits | AID 488912;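 active means mean inhibition across replicates above about 50%, limit read from the data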
SENP6 confirm: human SENP6 inhibition, confirmed | 6,200 compounds, 58% hits | recombinant SENP6, Z-RLRGG-aminoluciferin luminescence | AID 488915 | inhibition, % at 12.5 µM | shares compounds with SENP7 block
SENP7 conf: human SENP7 inhibition, confirmed; shares compounds with SENP7 block; inhibition, % at 12.5 µM; recombinant SENP7, Z-RLRGG-aminoluciferin luminescence, 40 min; 6,200 compounds, 69% hits
Casp3 SENP sel: caspase-3 inhibition (SENP selectivity assay); shares compounds with SENP7 block; purified caspase-3, Z-DEVD-aminoluciferin luminescence, 60 min; inhibition, % at 12.5 µM; 6,200 compounds, 60% hits; AID 488918;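 active means mean inhibition above about 50%, limit read from the data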
Luc interf: counter-screen for SENP inhibitors: luminescence interference; shares compounds with SENP7 block; Pre-incubated SENP8/Z-RLRGG-aminoluciferin, luciferase luminescence interference; inhibition, % at 12.5 µM; 6,200 compounds, 39% hits; AID 488919;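 active means mean inhibition above about 50% when retested at one dose, limit read from the data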
Each line names hits and unclear results; the compound was inactive in the other large screens (follow-up assays come after a bar, where shown). The list is not random: actives were taken first. Their share in the collection is about 2.5%.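 How the source made its calls, unless noted: active means mean inhibition above about 50% in the one-dose retest (limit read from the data); inactive means the rest.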

O=C(NC1=C(NC2CCS(=O)(=O)C2)C(=O)c2ccccc2C1=O)c1ccccc1 (centres undefined)	SENP6 inh 86, SENP8 block-1 87, SENP8 block-2 60 | SENP8 confirm inactive | SENP6 confirm 86 | SENP7 conf 55 | Casp3 SENP sel 93 | Luc interf inactive
O=c1oc(-c2ccc([N+](=O)[O-])cc2)nc2ccccc12	none
O=C(NCc1ccc(F)cc1)OC1CC2CC1[C@H]1CCCCN1C2=O (some centres undefined)	none (no result: SENP7 block, SENP6 inh, SENP8 block-2)
COC(=O)c1ccc(COc2ccccc2/C=C/C(=O)c2ccc(OCC(=O)O)cc2)cc1	SENP6 inh 55.4 | SENP8 confirm inactive | SENP6 confirm inactive | SENP7 conf inactive | Casp3 SENP sel inactive | Luc interf inactive
CC1=NN(c2nc(-c3ccc(C)cc3)cs2)C(=O)C1N=Nc1cccc(C)c1 (centres undefined)	SENP6 inh 69 | SENP8 confirm inactive | SENP6 confirm inactive | SENP7 conf inactive | Casp3 SENP sel inactive | Luc interf 52
Cc1ccc(/C=C/C(=O)c2ccccc2O)cc1	none
COCCn1c(C)cc(C(=O)COC(=O)c2n[nH]c3ccccc23)c1C	SENP7 block 86.4, SENP6 inh 70.6, SENP8 block-2 81.9 | SENP8 confirm 93.8 | SENP6 confirm 93.8 | SENP7 conf 100.3 | Casp3 SENP sel 92.5 | Luc interf 86.9
Cc1cc(N)n(-c2cc(C)c3ccccc3n2)n1	SENP7 block 81, SENP6 inh 79, SENP8 block-2 73 | SENP8 confirm inactive | SENP6 confirm 71 | SENP7 conf 93 | Casp3 SENP sel 79 | Luc interf 70
Cc1cc(NC(=O)Nc2ccccc2F)ccc1Br	SENP7 block 95.5, SENP6 inh 80.4, SENP8 block-2 87.7 | SENP8 confirm 76.2 | SENP6 confirm 92.3 | SENP7 conf 101.7 | Casp3 SENP sel 86.5 | Luc interf 64.4
CCOC(=O)c1cc(S(=O)(=O)N2CCCC2)cn1C	none
CC1=NN(C(N)=S)C(=O)C1N=Nc1cccc(C)c1 (centres undefined)	SENP7 block 54, SENP8 block-2 60 | SENP8 confirm inactive | SENP6 confirm inactive | SENP7 conf inactive | Casp3 SENP sel inactive | Luc interf inactive
CC(=O)Nc1cccc(Oc2nc(NC(C)C)nc3cc(-c4ccccc4)sc23)c1	none (no result: SENP7 block, SENP6 inh, SENP8 block-2)
O=C(Nc1cc([N+](=O)[O-])ccc1O)c1ccc2c(c1)C(=O)N(Cc1ccco1)C2=O	SENP6 inh 82, SENP8 block-2 76 | SENP8 confirm inactive | SENP6 confirm 84 | SENP7 conf 74 | Casp3 SENP sel 77 | Luc interf 84
NC(=O)c1ccccc1N/C=C/C(=O)c1ccco1	SENP6 inh 73 | SENP8 confirm 72 | SENP6 confirm 69 | SENP7 conf 87 | Casp3 SENP sel 86 | Luc interf 72
Cc1cc(O)c(/C=N/Nc2cccc(Cl)c2)c(=O)o1	SENP6 inh 70, SENP8 block-2 66 | SENP8 confirm 71 | SENP6 confirm 71 | SENP7 conf 89 | Casp3 SENP sel 87 | Luc interf 56
CC(=O)N1c2ccc(S(=O)(=O)N(C)CC(=O)NC3CCCCC3C)cc2CC1C (centres undefined)	none
Cc1nc(NC(=O)c2ccccc2)sc1-c1csc(NCc2ccco2)n1	SENP7 block 66, SENP6 inh 60 | SENP8 confirm inactive | SENP6 confirm inactive | SENP7 conf inactive | Casp3 SENP sel 67 | Luc interf inactive
CCN1C(=O)/C(=C/N2CCc3ccccc32)SC1=S	SENP7 block 55.9 | SENP8 confirm inactive | SENP6 confirm inactive | SENP7 conf inactive | Casp3 SENP sel inactive | Luc interf inactive
CS(=O)(=O)N1N=C(c2cccs2)CC1c1ccccc1 (centres undefined)	none
CC1=C(Nc2ccc(C(=O)O)cc2)C(=O)c2ccccc2C1=O	none
